Assay results pooled from the literature.
Protocols differ between the studies behind these lines.
DRD3: D(3) dopamine receptor (DRD3, Homo sapiens, UniProt P35462)
USP51: Ubiquitin carboxyl-terminal hydrolase 51 (USP51, Homo sapiens, UniProt Q70EK9)
CA12: Carbonic anhydrase 12 (CA12, Homo sapiens, UniProt O43570)
SLC6A3: Sodium-dependent dopamine transporter (SLC6A3, Homo sapiens, UniProt Q01959)

`COc1ccc(S(N)(=O)=O)cc1C(=O)NCCCN1CCN(c2ccccc2OC)CC1` gave an inhibition of 21.6% (DRD3; enzyme activity, inhibitor; 10 µM).
With `CC(=O)O[C@H]1[C@H](O[C@@H]2[C@@H](O)[C@@H](O)[C@H](Oc3c(-c4ccc(O)cc4)oc4cc(O)cc(O)c4c3=O)O[C@H]2C)O[C@H](CO)[C@@H](O)[C@@H]1O` the inhibition was 58% (Aromatase (CYP19A1, Homo sapiens, UniProt P11511); enzyme activity, inhibitor; 20 µg/mL).
`O=C(CCN1CCC(O)(c2ccc(F)cc2)C1)c1ccc2c(c1)OCCO2` (stereo not shown) has an inhibition of 9% (DRD3; enzyme activity, inhibitor; 10 µM).
For `C/C=C1\[C@H]2C=C(C)C[C@]1(N)c1ccc(=O)[nH]c1C2`, the inhibition was 47% (USP51; enzyme activity, inhibitor; 5 µM).
With `COc1ccccc1N1CCN(CCCCN2C(=O)C3CCCCN3C2=O)CC1` (stereo not shown) the inhibition was 47.5% (DRD3; enzyme activity, inhibitor; 10 µM).
With `CCOC(=O)C1CSc2[nH]c(=O)sc2C1c1cn(-c2ccccc2)nc1-c1ccc(C)cc1` (stereo not shown) the inhibition was 28% (CA12; enzyme activity, inhibitor, absorbance; 0.1 µM).
The inhibition of `Fc1ccc(C(c2ccc(F)cc2)c2nnnn2CCCN2CCC(CCCc3ccccc3)CC2)cc1` is reported as 33.1% (SLC6A3; transporter uptake, inhibitor; HEK293; 1 µM).
`CC1CCC(C(C)C)C(O)C1` (racemic) has an inhibition of 37% (USP51; enzyme activity, inhibitor; 5 µM).
The inhibition of `O=C(Nc1ccc(S(=O)(=O)N2CCC(Cl)CC2)cc1)c1ccc([N+](=O)[O-])o1` is reported as 17% (Sodium- and chloride-dependent GABA transporter 1 (Slc6a1, Rattus norvegicus, UniProt P23978); ligand displacement, radioligand; 10 µM).
For `Clc1ccc(C(c2ccccc2)c2nnnn2CCCCN2CCC(CCCc3ccccc3)CC2)cc1` (stereo not shown), the inhibition was 69% (SLC6A3; transporter uptake, inhibitor; HEK293; 1 µM).
`CC1(C)[C@@H](O)CC[C@]2(C)[C@H]3C(=O)C=C4[C@@H]5C[C@@](C)(C(=O)O)CC[C@]5(C)CC[C@@]4(C)[C@]3(C)CC[C@@H]12` has an inhibition of 3% (USP51; enzyme activity, inhibitor; 5 µM).
`Clc1ccc(C(c2ccccc2)c2nnnn2CCCCN2CCN(CCc3ccccc3)CC2)cc1` (stereo not shown) gave an inhibition of 62.1% (SLC6A3; transporter uptake, inhibitor; HEK293; 1 µM).
`NS(=O)(=O)c1ccc(CCNCc2cccc3ccccc23)cc1` has an inhibition of 39.3% (DRD3; enzyme activity, inhibitor; 10 µM).
The inhibition of `O=C(O)CC(O)C(=O)O` (stereo not shown) is reported as 31% (USP51; enzyme activity, inhibitor; 5 µM).
`CCOc1ccc(CNCC(O)c2ccccc2)cc1Br` (stereo not shown) gave an inhibition of 11.4% (DRD3; enzyme activity, inhibitor; 10 µM).
`CCCC(=O)O` gave an inhibition of 30% (USP51; enzyme activity, inhibitor; 5 µM).
`O=C1NC(=S)C(=Cc2cn(-c3ccccc3)nc2-c2ccc(Br)cc2)S1` has an inhibition of 11.1% (CA12; enzyme activity, inhibitor, absorbance; 0.1 µM).
The inhibition of `N[C@@H](CSSC[C@H](N)C(=O)O)C(=O)O` is reported as 24% (USP51; enzyme activity, inhibitor; 5 µM).
`CCOC(=O)C1CSc2[nH]c(=O)sc2C1c1cn(-c2ccccc2)nc1-c1ccc(OC)cc1` (stereo not shown) has an inhibition of 37.6% (CA12; enzyme activity, inhibitor, absorbance; 0.1 µM).
`CCC(=O)c1ccc(OCC(O)CN2CCN(S(=O)(=O)N3CCCCC3)CC2)cc1` (stereo not shown) gave an inhibition of 7.7% (DRD3; enzyme activity, inhibitor; 10 µM).
With `O=C(OC[C@H]1O[C@@H](OC(=O)c2cc(O)c(O)c(OC(=O)c3cc(O)c(O)c(O)c3)c2)[C@H](OC(=O)c2cc(O)c(O)c(OC(=O)c3cc(O)c(O)c(O)c3)c2)[C@@H](OC(=O)c2cc(O)c(O)c(OC(=O)c3cc(O)c(O)c(O)c3)c2)[C@@H]1OC(=O)c1cc(O)c(O)c(OC(=O)c2cc(O)c(O)c(O)c2)c1)c1cc(O)c(O)c(OC(=O)c2cc(O)c(O)c(O)c2)c1` the inhibition was 100% (USP51; enzyme activity, inhibitor; 5 µM).
The inhibition of `CCOC(=O)C1CSc2[nH]c(=O)sc2C1c1cn(-c2ccccc2)nc1-c1ccc(Cl)cc1` (stereo not shown) is reported as 27.6% (CA12; enzyme activity, inhibitor, absorbance; 10 nM).
